A short description of series [1]: Control incubation in enzyme-free reaction buffer pH 6.0. The series is classed as physicochemical. Conditions: enzyme free buffer pH 6.0, 37 °C, 24 h, 183 μM conjugate, RP-HPLC, n = 3. A digest of the protocol: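 Enzyme-free control run alongside the cathepsin B cleavage assay. Reaction buffer was 150 mM sodium acetate, 12 mM EDTA and 24 mM DTT, pH 6.0. Conjugate was added from a DMSO stock to 183 μM final and incubated at 37 °C. Aliquots were taken over 0–24 h for RP-HPLC. Peak areas at the retention times of pure drug and conjugate tracked conjugate loss and free drug appearance.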

Series [2] can be described thus: Stability in phosphate buffer saline pH 7.4. The series is classed as physicochemical. Conditions: PBS pH 7.4 with 2% DMSO, 196 μM conjugate, 37 °C, 0-24 h, HPLC, n = 3. A digest of the protocol: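 Conjugate in PBS pH 7.4 with 2% DMSO, 196 μM final, held at 37 °C. Aliquots were withdrawn at time points over 0–24 h and analysed by HPLC. Results were plotted as areas of intact conjugate and of released free drug over time (n = 3).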

In the next series the test system is U87MG cells. The experiment in a line: XTT cytotoxicity assay. Conditions: for cytotoxicity on U87MG cells at 24 h: XTT assay, 24 h exposure, 5-160 nM, n = 4. Format: cell-based, Human. The method, boiled down:
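U87MG cells were kept in EMEM with 10% FBS and 1% penicillin–streptomycin at 37 °C, 5% CO2. Cells were seeded at 1 × 10^4/well and treated after 24 h with 5–160 nM test compound at 37 °C. At 24 and 72 h, XTT with electron coupling reagent was added for 3 h, then A450 was read. Values were normalized to untreated cells. Controls were 0.05% DMSO and medium. Mean ± SD, n = 4. IC50 from concentration–response curve fit.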
In general terms: Tetrazolium dyes change colour on reduction, which living cells bring about.

The subject of series [3] is U87MG cells with transferrin receptors blocked by excess T7-PEG4-N3. The experiment in a line: T7 competition assay: transferrin receptor blocking studies. Format: cell-based. Conditions: Homo sapiens, U-87 MG, read-out: IC50 at 72 h in TfR-blocked U87MG cells. The method, boiled down:
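U87MG cells were seeded at 1 × 10^4/well and grown 24 h. Medium was replaced with medium containing a 10-fold molar excess of azido-PEG4-T7 peptide relative to conjugate for 1 h. Cells were then exposed to 5–160 nM test compound. Controls were medium, 0.05% DMSO and peptide alone. XTT read-out at 72 h, A450 relative to controls, n = 4. IC50 from concentration–response curve fit.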

The conditions of series [4]: cited from earlier work.
Another series has as its system TfR. Conditions: cited from earlier work.

Turning to `CCc1c2c(nc3ccc(OCc4ccc(NC(=O)[C@H](C)NC(=O)[C@@H](NC(=O)CCCCCNC(=O)COCCOCCOCCNC(=O)CCCCC(=O)N5Cc6ccccc6-c6c(nnn6CCOCCOCCOCCOCCC(=O)N[C@@H](Cc6c[nH]cn6)C(=O)N[C@@H](C)C(=O)N[C@H](C(=O)N[C@@H](Cc6ccc(O)cc6)C(=O)N6CCC[C@H]6C(=O)N[C@@H](CCCNC(=N)N)C(=O)N[C@@H](Cc6c[nH]cn6)C(=O)O)[C@@H](C)CC)-c6ccccc65)C(C)C)cc4)cc13)-c1cc3c(c(=O)n1C2)COC(=O)[C@]3(O)CC` [Compound T7-SN-38], in series [1], the “release of free SN-38 in enzyme free buffer” value is listed as “No free SN-38 was observed”. In series [2], the “stability in phosphate-buffered saline” value was “very minimal decomposition or cleavage”. Further, the “cytotoxicity on U87MG cells at 24 h” value with U87MG cells is “did not exert pronounced cytotoxicity”.
Turning to `CCc1c2c(nc3ccc(O)cc13)-c1cc3c(c(=O)n1C2)COC(=O)[C@]3(O)CC` [SN-38, 7-Ethyl-10-hydroxycamptothecin], the IC50 came out at 26.4 nM in the series with U87MG cells (Homo sapiens, U-87 MG, 72 h, read-out: IC50 on U87MG cells at 72 h) and 27.6 nM in series [3]. In addition, the “cytotoxicity on U87MG cells at 24 h” value in the series with U87MG cells is reported as “did not exert pronounced cytotoxicity”. Also, the “potency compared to irinotecan” value in series [4] is 100–1000 times.
As to “His-Ala-Ile-Tyr-Pro-Arg-His [T7 peptide]”, in the series on TfR, the “binding affinity for TfR relative to Tf” value is given as “comparable to that of Tf”.

What is called IC50 is the concentration needed to halve the response being measured.

The values above are taken from paper PMC10795035 (ACS Omega, 2024).
